The values that follow come from ChEMBL document CHEMBL1140942, “Novel pyrrolidine ureas as C-C chemokine receptor 1 (CCR1) antagonists” (J Med Chem, 2009).

The source made the active and inactive calls.

Series [1] has as its target T1, C-C chemokine receptor type 1 (Homo sapiens, UniProt P32246).
T1 sequence (P32246 whole entry): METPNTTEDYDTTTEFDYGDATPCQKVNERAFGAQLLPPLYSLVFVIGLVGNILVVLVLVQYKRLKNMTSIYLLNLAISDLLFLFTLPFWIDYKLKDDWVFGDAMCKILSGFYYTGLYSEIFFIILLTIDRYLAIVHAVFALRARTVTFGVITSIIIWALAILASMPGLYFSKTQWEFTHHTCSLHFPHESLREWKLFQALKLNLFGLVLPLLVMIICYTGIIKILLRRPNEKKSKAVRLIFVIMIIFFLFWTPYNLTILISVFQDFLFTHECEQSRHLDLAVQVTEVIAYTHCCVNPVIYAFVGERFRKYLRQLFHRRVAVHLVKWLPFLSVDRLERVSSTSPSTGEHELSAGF
The series can be described thus: Displacement of [125I]MIP-1-alpha from human recombinant CCR1 expressed in HEK293 cells. The format is cell-based. An outline of the steps: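 Scintillation proximity binding in 384-well format. Membranes (50 µg/mL) were mixed with SPA beads (10 mg/mL) in buffer of 130 mM NaCl, 5 mM KCl, 1 mM MnCl₂, 50 mM Tris HCl pH 7.4 and 0.1% BSA. Varied compound concentrations added with [¹²⁵I]MIP-1α at 0.1 nM final. Plates spun, incubated 4 h, then counted.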

Series [2] is described as follows: Metabolic stability in rat liver microsomes assessed as compound remaining at 1 uM after 30 mins by LC/MS. It is filed as ADME, Microsome. To be noted: read-out: Stability. In outline: (§1)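 Compound at 1 µM incubated with rat or human liver microsomes (300 nM cytochrome P450) in phosphate buffer pH 7.4 with 1 mM NADPH for 30 min at 37 °C. Stopped with acetonitrile and centrifuged. Percent remaining at 30 min determined by LC/MS.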

The nature of series [3]: Metabolic stability in human liver microsomes assessed as compound remaining at 1 uM after 30 mins by LC/MS. To be noted: read-out: Stability. The format is ADME, Microsome. An outline of the steps: as §1
Series [4] can be described thus: AUC(0 to 6 hrs) in Sprague-Dawley rat at 5 mg/kg, po. It is filed as ADME, organism-based. On the set-up: time < 6 hr, dose 5 mg/kg, route oral. To be noted: plasma. An outline of the steps:
(§2)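 Male Sprague-Dawley rats, three to four per compound, given 5 mg/kg by oral gavage in 0.5% methyl cellulose, either singly or in a cassette. Serial blood drawn from an indwelling arterial cannula up to 6 or 24 h. Plasma proteins precipitated, and parent compound quantified by LC/MS/MS.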

Series [5] in a line: Cmax in Sprague-Dawley rat at 5 mg/kg, po. It is filed as ADME, organism-based. Further details: dose 5 mg/kg, route oral. To be noted: in vivo. An outline of the steps: as §2
Series [6] is described as follows: (§3) AUC(0 to infinity) in Sprague-Dawley rat at 5 mg/kg, po. The format is ADME, organism-based, Plasma. On the set-up: time infinity, dose 5 mg/kg, route oral. To be noted: Sprague-Dawley, plasma. An outline of the steps:
as §2

Another series relates to Rattus norvegicus. The description is as §3. To be noted: in vivo. Further details: time infinity, dose 5 mg/kg, route oral. It is filed as ADME, organism-based, Plasma. An outline of the steps:
as §2

A short description of series [7]: Oral bioavailability in Sprague-Dawley rat at 5 mg/kg. It is filed as ADME, organism-based. To be noted: in vivo. In outline:
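Oral dosing was 5 mg/kg by gavage in 0.5% methyl cellulose to male Sprague-Dawley rats (three to four), with a 1 mg/kg intravenous dose via indwelling catheter for comparison. Serial arterial-cannula blood sampling. Parent compound in protein-precipitated plasma measured by LC/MS/MS.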

Series [8] is described as follows: Half life in Sprague-Dawley rat at 5 mg/kg, po. It is filed as ADME, organism-based. Further details: dose 5 mg/kg, route oral. To be noted: in vivo. In outline: as §2
The target in series [9] is T2, C-C chemokine receptor type 4 (Homo sapiens) (UniProt P51679).
T2 sequence (whole entry): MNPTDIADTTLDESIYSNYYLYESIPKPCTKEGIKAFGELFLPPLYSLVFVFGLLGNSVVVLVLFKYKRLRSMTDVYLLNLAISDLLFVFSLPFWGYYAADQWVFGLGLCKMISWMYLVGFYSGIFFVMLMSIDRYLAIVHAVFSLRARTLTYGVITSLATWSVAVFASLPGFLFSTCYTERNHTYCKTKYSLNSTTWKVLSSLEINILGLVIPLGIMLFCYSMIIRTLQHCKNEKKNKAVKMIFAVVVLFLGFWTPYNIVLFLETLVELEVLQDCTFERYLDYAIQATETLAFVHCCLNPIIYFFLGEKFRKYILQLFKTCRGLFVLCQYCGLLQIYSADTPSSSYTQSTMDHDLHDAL
The series can be described thus: Inhibition of CCR4.

Series [10] deals with C-C chemokine receptor type 2 (Homo sapiens) (UniProt P41597). The series can be described thus: Inhibition of CCR2b.
The target in series [11] is C-C chemokine receptor type 5 (Homo sapiens) (UniProt P51681). The series can be described thus: Inhibition of CCR5.
Series [12] addresses T3, C-X-C chemokine receptor type 1 (Homo sapiens) (UniProt P25024).
T3 sequence (whole entry): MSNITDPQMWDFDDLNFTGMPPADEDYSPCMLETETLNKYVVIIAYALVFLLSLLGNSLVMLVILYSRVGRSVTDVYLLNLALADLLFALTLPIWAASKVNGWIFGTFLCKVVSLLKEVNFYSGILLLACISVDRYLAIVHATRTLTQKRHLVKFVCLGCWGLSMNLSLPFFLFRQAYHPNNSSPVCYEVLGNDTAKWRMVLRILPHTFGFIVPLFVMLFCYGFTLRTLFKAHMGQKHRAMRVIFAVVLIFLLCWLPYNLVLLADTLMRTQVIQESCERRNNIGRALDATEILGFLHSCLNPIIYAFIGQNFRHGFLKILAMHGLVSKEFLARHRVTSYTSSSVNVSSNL
The series can be described thus: Inhibition of CXCR1.

The target of series [13] is T4, C-X-C chemokine receptor type 2 (Homo sapiens) (UniProt P25025).
T4 sequence (whole entry): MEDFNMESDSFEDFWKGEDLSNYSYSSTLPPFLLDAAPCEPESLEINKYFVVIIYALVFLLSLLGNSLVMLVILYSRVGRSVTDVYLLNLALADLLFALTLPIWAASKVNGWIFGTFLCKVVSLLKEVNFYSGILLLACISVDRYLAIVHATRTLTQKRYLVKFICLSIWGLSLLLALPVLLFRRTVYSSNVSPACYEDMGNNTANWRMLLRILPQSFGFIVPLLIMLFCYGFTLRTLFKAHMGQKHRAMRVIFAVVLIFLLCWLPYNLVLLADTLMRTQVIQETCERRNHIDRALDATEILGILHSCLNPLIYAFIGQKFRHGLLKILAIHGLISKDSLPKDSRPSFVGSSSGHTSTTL
The series can be described thus: Inhibition of CXCR2.

Series [14] concerns the target T5, CX3C chemokine receptor 1 (Homo sapiens) (UniProt P49238).
T5 sequence (whole entry): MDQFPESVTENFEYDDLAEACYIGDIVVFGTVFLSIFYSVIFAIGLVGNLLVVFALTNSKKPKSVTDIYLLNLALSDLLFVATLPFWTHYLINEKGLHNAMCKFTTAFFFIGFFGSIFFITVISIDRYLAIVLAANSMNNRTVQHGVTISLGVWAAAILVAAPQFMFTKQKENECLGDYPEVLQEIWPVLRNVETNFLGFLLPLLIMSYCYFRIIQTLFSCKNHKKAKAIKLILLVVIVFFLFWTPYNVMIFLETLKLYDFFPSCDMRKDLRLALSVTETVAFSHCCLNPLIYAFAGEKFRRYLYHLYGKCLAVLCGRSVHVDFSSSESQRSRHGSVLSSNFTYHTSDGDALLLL
The series can be described thus: Inhibition of CX3CR1.

C-C chemokine receptor type 5 (Homo sapiens), sequence (P51681 whole entry, looked up): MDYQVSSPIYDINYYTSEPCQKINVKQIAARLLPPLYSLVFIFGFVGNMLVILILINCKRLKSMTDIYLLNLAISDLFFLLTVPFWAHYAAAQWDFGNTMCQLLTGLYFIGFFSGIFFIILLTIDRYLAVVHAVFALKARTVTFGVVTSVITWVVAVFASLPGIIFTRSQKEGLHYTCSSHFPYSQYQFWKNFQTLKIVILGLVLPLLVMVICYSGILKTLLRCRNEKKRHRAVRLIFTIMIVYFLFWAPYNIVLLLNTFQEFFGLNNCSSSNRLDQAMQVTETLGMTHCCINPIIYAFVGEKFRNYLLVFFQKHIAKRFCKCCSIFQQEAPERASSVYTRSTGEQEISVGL
C-C chemokine receptor type 2 (Homo sapiens), sequence (P41597 whole entry, looked up): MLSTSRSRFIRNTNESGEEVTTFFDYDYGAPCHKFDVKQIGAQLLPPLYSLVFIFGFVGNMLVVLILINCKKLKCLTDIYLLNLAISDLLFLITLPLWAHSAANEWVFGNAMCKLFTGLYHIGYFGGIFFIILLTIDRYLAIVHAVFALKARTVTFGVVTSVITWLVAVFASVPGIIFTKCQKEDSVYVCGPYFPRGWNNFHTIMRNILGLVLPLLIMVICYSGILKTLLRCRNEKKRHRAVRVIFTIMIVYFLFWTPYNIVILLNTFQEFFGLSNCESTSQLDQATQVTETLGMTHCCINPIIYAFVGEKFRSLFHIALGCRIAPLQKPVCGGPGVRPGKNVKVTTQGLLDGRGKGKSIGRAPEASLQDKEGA

`CN(Cc1ccc(Cl)cc1)C(=O)[C@H]1CCCN1C(=O)Nc1cccc(C(F)(F)F)c1`: the IC50 in series [1] came out at 2950 nM.
On the same count and under the same terms, the value for `CN(Cc1ccc(Cl)cc1)C(=O)[C@H]1CCCN1C(=O)Nc1ccc(C#N)cc1` was 720 nM; that for `O=C([C@H]1CCCN1C(=O)Nc1ccc(Cl)cc1)N(CCO)Cc1cccc(Cl)c1` was above 100000 nM.
With `CC(c1ccc(Cl)cc1)N(C)C(=O)[C@H]1CCCN1C(=O)Nc1ccc(Cl)cc1` (stereo partly specified), the concentration for half-maximal inhibition (IC50) in series [1] was 4700 nM.
For the compound `CN(Cc1ccc(Cl)cc1)C(=O)[C@H]1CCCN1C(=O)Nc1ccc(C(F)(F)F)cc1Cl`, in series [1], the IC50 was found to be 120 nM. Moreover, the values for the remaining at 0.5 h, 1 µM in [2] and in [3] were 68% and 73%, respectively. Also, in series [4], the AUC(0-t) at 6 h amounted to 2060 ng·h/mL. Further, the highest level in series [5] (Cmax) was 437 ng/mL.
Take `CN(Cc1ccc(C(F)(F)F)cc1)C(=O)[C@H]1CCCN1C(=O)Nc1ccc(Cl)cc1`: the IC50 in [1] was above 100000 nM.
The same measure, in the same setting: the result for `CN(Cc1ccc(F)cc1)C(=O)[C@H]1CCCN1C(=O)Nc1ccc(Cl)cc1` reads 1300 nM; that for `Cc1cc(Cl)ccc1CN(C)C(=O)[C@H]1CCCN1C(=O)Nc1ccc(Cl)cc1`, above 100000 nM.
For `Cc1cc(C(F)(F)F)cc(C)c1NC(=O)N1CCC[C@@H]1C(=O)N(C)Cc1ccc(Cl)cc1`, the IC50 in [1] was 11 nM. Moreover, the remaining at 0.5 h, 1 µM in [2] was 84%; in series [3], 74%. Further, the AUC(0-inf) in series [6] is 611 ng·h/mL. Moreover, in series [5], the Cmax came out at 195 ng/mL.
Consider `Cc1cc(CN(C)C(=O)[C@H]2CCCN2C(=O)Nc2ccc(Cl)cc2)ccc1Cl`, for which the IC50 in [1] worked out at 4000 nM.
On to `CN(Cc1ccc(Cl)cc1)C(=O)[C@@H]1CCCN1C(=O)Nc1ccc(C(F)(F)F)cc1`, for which the IC50 in series [1] is above 28000 nM.
On the same count and under the same terms, the value for `Cc1ccc(NC(=O)N2CCC[C@@H]2C(=O)N(C)Cc2ccc(Cl)cc2)cc1` was 680 nM.
Same read-out and setting: the result for `O=C(NCc1ccc(Cl)cc1)[C@H]1CCCN1C(=O)Nc1ccc(Cl)cc1` reads above 75000 nM; that for `O=C([C@H]1CCCN1C(=O)Nc1ccc(Cl)cc1)N(CCO)Cc1ccc(Cl)cc1`, 540 nM.
Same read-out and setting: the value for `COc1ccc(NC(=O)N2CCC[C@@H]2C(=O)N(C)Cc2ccc(Cl)cc2)cc1` was 290 nM.
`Cc1cc(C(F)(F)F)ccc1NC(=O)N1CCC[C@@H]1C(=O)N(C)Cc1ccc(Cl)cc1`: in series [1], the IC50 worked out at 50 nM. In addition, the remaining at 0.5 h, 1 µM in series [2] is 81%; in [3], 58%. In series [4], this compound had an exposure AUC(0-t) at 6 h of 2590 ng·h/mL. The same compound came in with a Cmax in series [5] of 699 ng/mL.
On to `Cc1ccc(CN(C)C(=O)[C@H]2CCCN2C(=O)Nc2ccc(Cl)cc2)cc1`, for which the IC50 in [1] came to 5700 nM.
For `CN(Cc1ccc(C#N)cc1)C(=O)[C@H]1CCCN1C(=O)Nc1ccc(Cl)cc1`, in series [1], the concentration for half-maximal inhibition (IC50) is above 13000 nM.
Same read-out and setting: the result for `CCCN(Cc1ccc(Cl)cc1)C(=O)[C@H]1CCCN1C(=O)Nc1ccc(Cl)cc1` reads 3600 nM; that for `CN(Cc1ccc(Cl)cc1)C(=O)[C@H]1CCN1C(=O)Nc1ccc(C(F)(F)F)cc1`, above 100000 nM.
The same measure, in the same setting: the result for `CN(Cc1ccc(Cl)cc1)C(=O)[C@H]1CCCN1C(=O)Nc1ccc(Cl)cc1` reads 270 nM; that for `CN(Cc1ccc(Cl)cc1)C(=O)[C@H]1CCCN1C(=O)Nc1ccc(F)cc1`, 700 nM.
On to `CN(Cc1ccc(Cl)cc1)C(=O)[C@H]1CCCN1C(=O)Nc1ccc(C(F)(F)F)cc1`, for which the IC50 in series [1] worked out at 140 nM. Besides, the remaining at 0.5 h, 1 µM was determined as 74% in [2] and 78% in series [3]. Further, the AUC in the series on Rattus norvegicus amounted to 9390 ng·h/mL. Also, the peak level in series [5] (Cmax) was 834 ng/mL. For the same compound, in [7], the bioavailability was 45%. This compound had a half-life in [8] of 264 min. For the same compound, the result in series [9], in series [10], in [11], in [12], in series [13] and in [14] was inactive.
For `O=C([C@H]1CCCN1C(=O)Nc1ccc(Cl)cc1)N(CCO)Cc1ccccc1Cl`, the IC50 in [1] turned out to be 43000 nM.
Same read-out and setting: the value for `COc1ccc(CN(C)C(=O)[C@H]2CCCN2C(=O)Nc2ccc(Cl)cc2)cc1` was above 77000 nM.
Same read-out and setting: the result for `CN(Cc1ccc(Cl)cc1)C(=O)C1CCCCN1C(=O)Nc1ccc(C(F)(F)F)cc1` (stereo unspecified) reads above 28000 nM; that for `CCN(Cc1ccc(Cl)cc1)C(=O)[C@H]1CCCN1C(=O)Nc1ccc(Cl)cc1`, 270 nM.
Take `CN(Cc1ccc(Cl)cc1)C(=O)[C@H]1CCCN1C(=O)Nc1ccc(C(F)(F)F)cc1F`: the concentration for half-maximal inhibition (IC50) in [1] turned out to be 23 nM. In addition, the figures for the remaining at 0.5 h, 1 µM in series [2] and in series [3] were 76% and 93%, respectively. Moreover, the AUC(0-t) at 6 h in series [4] was 1240 ng·h/mL. The compound also registered a Cmax in [5] of 291 ng/mL.

The term IC50 denotes the concentration that inhibits the measured activity by half. The AUC(0-t) is the area under the concentration-time curve up to a stated or last time point. A high value points to high exposure. Broadly, the Cmax is the highest concentration seen after dosing. For orientation: AUC(0-inf) means total exposure, with the tail of the curve extrapolated. A lower AUC(0-inf) goes with less exposure. Usually AUC stands for concentration integrated over time. Broadly, the bioavailability is dose-corrected exposure relative to a reference, in per cent. A higher bioavailability goes with much systemic uptake. The half-life is the time needed for the level to fall by half in the phase considered. Read a high half-life as slow loss.
